These results are taken from ChEMBL document CHEMBL1128444 (J Med Chem, 1995).

Test [1] concerns the target T1, Sodium-dependent dopamine transporter (Rattus norvegicus, UniProt P23977). The experiment in a line: Binding affinity at the Dopamine transporter in rat striata by inhibition of 0.5 nM [3H]WIN-35428 binding.
Test [2] concerns the target T2, Norepinephrine transporter (Rattus norvegicus, UniProt Q9WTR4). Put plainly: Inhibition of [3H]NE uptake by rat frontal cortex Norepinephrine transporter. Type of test: tissue-based. The gist of the method: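 Rat frontal cortex synaptosomes were used at 10 mg/mL tissue with 5 nM final [3H]norepinephrine and 10 μM pargyline in Krebs phosphate buffer, pH 7.4. Incubation was 3 min at 30 °C, followed by filtration and scintillation counting. Nonspecific uptake was defined with 1 μM desipramine. Three or four experiments were run in triplicate, and Ki was derived by Cheng–Prusoff.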

Test [3] has as its target T2, Norepinephrine transporter. Put plainly: Binding affinity at the Norepinephrine transporter in rat frontal cortex by inhibition of 0.5 nM [3H]nisoxetine binding. Format: tissue-based.
The target of test [4] is T3, Sodium-dependent serotonin transporter (Rattus norvegicus, UniProt P31652). Put plainly: Binding affinity at the Serotonin transporter in rat midbrain by inhibition of 0.5 nM [3H]-paroxetine binding. Format: tissue-based.
Test [5] addresses T3, Sodium-dependent serotonin transporter. The experiment in a line: Ratio of Ki value towards Serotonin transporter to that of dopamine transporter. The gist of the method:
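Rat [3H]uptake into crude synaptosomes in modified Krebs phosphate buffer, pH 7.4, with dextrose, ascorbic acid and 10 μM pargyline, 3 min at 30 °C, filtered and scintillation counted. DA: male Sprague–Dawley striatum, 0.5 nM [3H]dopamine, 1 μM mazindol nonspecific. 5-HT: midbrain, 5 nM [3H]serotonin, 1 μM citalopram nonspecific. Ki by Cheng–Prusoff; 5-HT Ki/DA Ki; 3–4 experiments in triplicate.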

In test [6] the target is Monoamine transporters; Norepininephrine & dopamine (Rattus norvegicus) (UniProt P23977+Q9WTR4). Put plainly: Ratio of IC50 value against NE to that of DA transporters. Format: protein assay. The gist of the method:
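Competition binding against 0.5 nM [3H]WIN 35,428 (DA transporter) or 0.5 nM [3H]nisoxetine (NE transporter). The IC50 is the mean ± standard error of three or four experiments, each run in triplicate. Selectivity ratios are NE/DA or 5-HT/DA quotients of the IC50 values.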

Test [7] concerns the target T1, Sodium-dependent dopamine transporter. The experiment in a line: Inhibition of [3H]DA uptake by rat striatal dopamine transporter. The gist of the method: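 Rat striatal crude synaptosomes were prepared from male Sprague–Dawley rats by 0.32 M sucrose homogenisation and centrifugation at 800g then 2000g. Each tube held 1.5 mg tissue, 0.5 nM [3H]dopamine and 10 μM pargyline in Krebs phosphate buffer, pH 7.4, with dextrose and ascorbate. Incubation was 3 min at 30 °C, followed by filtration and scintillation counting. Nonspecific uptake was defined with 1 μM mazindol. Three or four experiments were run in triplicate, and Ki was derived by Cheng–Prusoff.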

In test [8] the target is Monoamine transporters; serotonin & dopamine (Rattus norvegicus) (UniProt P31652+P23977). Put plainly: Ratio of IC50 value against 5-HT to that of DA transporters. Format: protein assay.
Sequence of Monoamine transporters; serotonin & dopamine (Rattus norvegicus) (P23977 whole entry, looked up): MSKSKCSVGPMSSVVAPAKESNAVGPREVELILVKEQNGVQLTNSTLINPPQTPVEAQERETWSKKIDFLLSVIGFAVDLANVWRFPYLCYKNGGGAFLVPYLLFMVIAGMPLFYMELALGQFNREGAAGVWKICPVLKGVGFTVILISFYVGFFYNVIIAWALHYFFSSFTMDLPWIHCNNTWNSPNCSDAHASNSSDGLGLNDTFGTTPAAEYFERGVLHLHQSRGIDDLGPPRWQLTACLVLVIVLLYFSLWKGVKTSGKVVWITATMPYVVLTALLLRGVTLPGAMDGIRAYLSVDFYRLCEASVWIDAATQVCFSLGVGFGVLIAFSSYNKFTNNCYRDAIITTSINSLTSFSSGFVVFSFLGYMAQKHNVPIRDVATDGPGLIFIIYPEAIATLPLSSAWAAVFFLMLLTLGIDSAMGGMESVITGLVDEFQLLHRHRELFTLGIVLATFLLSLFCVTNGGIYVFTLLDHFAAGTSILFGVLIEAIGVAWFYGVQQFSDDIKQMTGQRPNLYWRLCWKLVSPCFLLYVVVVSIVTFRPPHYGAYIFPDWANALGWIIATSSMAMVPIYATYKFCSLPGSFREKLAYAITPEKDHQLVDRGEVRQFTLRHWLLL
Sequence of Monoamine transporters; serotonin & dopamine (Rattus norvegicus) (P31652 whole entry, looked up): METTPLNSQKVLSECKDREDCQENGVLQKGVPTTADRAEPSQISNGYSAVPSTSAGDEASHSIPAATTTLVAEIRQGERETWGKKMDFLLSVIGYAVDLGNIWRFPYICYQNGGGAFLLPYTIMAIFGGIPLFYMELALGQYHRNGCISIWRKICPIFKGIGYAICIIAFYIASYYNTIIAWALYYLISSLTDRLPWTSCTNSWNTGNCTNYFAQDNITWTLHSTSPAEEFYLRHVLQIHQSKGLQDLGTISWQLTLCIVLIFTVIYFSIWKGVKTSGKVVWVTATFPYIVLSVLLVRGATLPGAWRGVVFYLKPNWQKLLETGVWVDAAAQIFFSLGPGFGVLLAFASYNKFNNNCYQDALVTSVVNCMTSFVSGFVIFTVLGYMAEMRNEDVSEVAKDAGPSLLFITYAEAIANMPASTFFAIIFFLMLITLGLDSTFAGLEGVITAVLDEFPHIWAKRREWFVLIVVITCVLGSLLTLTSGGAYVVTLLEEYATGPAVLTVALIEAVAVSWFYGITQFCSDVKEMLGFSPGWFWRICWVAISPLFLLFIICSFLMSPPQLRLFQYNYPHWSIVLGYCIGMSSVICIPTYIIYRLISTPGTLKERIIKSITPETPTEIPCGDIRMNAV

T2 sequence (Q9WTR4 whole entry): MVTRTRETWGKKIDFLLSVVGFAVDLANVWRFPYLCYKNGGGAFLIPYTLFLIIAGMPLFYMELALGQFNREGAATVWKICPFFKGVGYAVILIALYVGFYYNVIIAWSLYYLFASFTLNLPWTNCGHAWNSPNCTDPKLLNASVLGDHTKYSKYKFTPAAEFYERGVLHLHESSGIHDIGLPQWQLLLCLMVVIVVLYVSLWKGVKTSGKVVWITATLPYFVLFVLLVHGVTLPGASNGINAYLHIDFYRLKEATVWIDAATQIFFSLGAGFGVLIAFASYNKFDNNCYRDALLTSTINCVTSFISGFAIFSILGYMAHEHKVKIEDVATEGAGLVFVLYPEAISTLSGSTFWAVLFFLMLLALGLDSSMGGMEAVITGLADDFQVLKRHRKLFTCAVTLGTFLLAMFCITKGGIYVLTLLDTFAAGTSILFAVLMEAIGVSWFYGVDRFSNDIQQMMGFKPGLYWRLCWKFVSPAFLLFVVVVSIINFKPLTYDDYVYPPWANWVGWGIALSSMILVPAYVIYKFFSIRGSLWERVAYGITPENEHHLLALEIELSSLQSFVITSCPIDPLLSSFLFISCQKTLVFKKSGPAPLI
T3 sequence (P31652 whole entry): as the sequence (P31652 whole entry, looked up) above
T1 sequence (P23977 whole entry): as the sequence (P23977 whole entry, looked up) above

With `CC(C)OC(=O)C1C(c2ccc(I)cc2)CC2CCC1N2C` (stereo not drawn), the half-inhibitory concentration (IC50) (in general, the concentration that gives 50% inhibition) in test [1] was 0.43 nM; in test [3] it was 285 nM; in test [4], 66.8 nM. The Ki (usually a measure of affinity in units of concentration, obtained from inhibition or displacement) turned out to be 41.2 nM in test [2], 12.5 nM in test [5] and 2.79 nM in test [7]. Moreover, the Ratio in test [6] is 662; in test [8], 155.
